pIC50: −log10 of the molar value.

Series [1] has as its target T1, A disintegrin and metalloproteinase with thrombospondin motifs 4 (Homo sapiens, UniProt O75173).
T1 sequence (O75173 whole entry): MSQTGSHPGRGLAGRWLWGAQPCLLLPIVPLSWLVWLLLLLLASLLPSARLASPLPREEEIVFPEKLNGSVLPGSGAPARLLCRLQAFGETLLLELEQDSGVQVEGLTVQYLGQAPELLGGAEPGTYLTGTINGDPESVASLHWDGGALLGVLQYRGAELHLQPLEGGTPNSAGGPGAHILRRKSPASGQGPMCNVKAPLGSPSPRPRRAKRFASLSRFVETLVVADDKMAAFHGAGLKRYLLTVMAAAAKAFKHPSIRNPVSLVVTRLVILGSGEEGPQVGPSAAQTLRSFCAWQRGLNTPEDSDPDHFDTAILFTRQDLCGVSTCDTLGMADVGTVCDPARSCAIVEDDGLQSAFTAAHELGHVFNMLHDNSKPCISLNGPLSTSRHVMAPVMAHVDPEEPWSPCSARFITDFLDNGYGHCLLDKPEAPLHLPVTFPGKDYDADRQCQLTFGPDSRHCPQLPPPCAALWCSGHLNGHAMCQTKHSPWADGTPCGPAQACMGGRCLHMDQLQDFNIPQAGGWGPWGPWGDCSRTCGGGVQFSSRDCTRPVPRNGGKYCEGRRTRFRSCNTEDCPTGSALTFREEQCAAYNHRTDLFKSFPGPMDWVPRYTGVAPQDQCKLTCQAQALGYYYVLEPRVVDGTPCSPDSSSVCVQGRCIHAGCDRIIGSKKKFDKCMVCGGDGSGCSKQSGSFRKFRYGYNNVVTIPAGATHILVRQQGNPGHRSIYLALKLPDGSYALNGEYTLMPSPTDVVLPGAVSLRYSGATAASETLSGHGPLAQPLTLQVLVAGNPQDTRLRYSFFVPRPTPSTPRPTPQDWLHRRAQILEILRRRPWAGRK
The experiment in a line: Inhibitory concentration against aggrecanase. The procedure, abridged:
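Cell-based assay in porcine chondrocytes. Aggrecan GAG chains labelled by culture with ³⁵S sulfate, then unincorporated label washed out. Aggrecan degradation stimulated with IL-1a (5ng/mL).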

Another series concerns the target T2, Interstitial collagenase (Homo sapiens, UniProt P03956).
T2 sequence (P03956 whole entry): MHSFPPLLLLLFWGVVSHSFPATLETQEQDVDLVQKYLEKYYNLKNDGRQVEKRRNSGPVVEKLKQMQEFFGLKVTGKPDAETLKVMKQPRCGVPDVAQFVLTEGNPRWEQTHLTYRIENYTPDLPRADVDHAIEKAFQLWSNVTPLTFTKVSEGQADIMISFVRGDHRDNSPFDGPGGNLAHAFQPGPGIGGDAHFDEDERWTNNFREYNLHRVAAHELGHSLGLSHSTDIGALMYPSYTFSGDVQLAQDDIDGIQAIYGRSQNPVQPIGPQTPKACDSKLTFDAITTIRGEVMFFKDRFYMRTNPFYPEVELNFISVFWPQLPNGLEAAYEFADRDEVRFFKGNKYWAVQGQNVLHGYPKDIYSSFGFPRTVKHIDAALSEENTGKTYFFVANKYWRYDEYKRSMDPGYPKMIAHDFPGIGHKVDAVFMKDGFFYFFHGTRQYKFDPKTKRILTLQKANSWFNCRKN
Nature of the series: Inhibitory concentration against matrix metalloprotease 1.

For a further series, the target named is Collagenase 3 (Homo sapiens, UniProt P45452). The experiment in a line: Inhibitory concentration against matrix metalloprotease 13.
The target of the next series is Stromelysin-1 (Homo sapiens, UniProt P08254). The experiment in a line: Inhibition of matrix metalloprotease 3.
Stromelysin-1, sequence (P08254 whole entry): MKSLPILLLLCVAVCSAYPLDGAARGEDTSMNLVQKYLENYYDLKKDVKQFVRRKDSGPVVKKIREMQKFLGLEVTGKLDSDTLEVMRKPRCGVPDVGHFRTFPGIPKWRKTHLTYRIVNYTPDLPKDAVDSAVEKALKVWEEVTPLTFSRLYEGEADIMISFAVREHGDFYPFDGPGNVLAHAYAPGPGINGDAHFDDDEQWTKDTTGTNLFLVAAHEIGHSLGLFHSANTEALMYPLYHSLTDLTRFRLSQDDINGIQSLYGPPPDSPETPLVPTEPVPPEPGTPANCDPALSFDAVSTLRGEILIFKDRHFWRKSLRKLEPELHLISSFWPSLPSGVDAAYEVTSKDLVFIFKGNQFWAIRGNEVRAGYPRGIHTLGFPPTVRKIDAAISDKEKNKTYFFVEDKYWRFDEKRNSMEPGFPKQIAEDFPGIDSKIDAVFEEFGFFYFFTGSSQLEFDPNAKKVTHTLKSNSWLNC
Series [2] has as its target Matrix metalloproteinase-9 (Homo sapiens, UniProt P14780). The experiment in a line: Inhibition of matrix metalloprotease 9.
Series [3] concerns the target Macrophage metalloelastase (Homo sapiens, UniProt P39900). The experiment in a line: Inhibition of matrix metalloprotease 12.
Series [4] concerns the target Matrix metalloproteinase-14 (Homo sapiens, UniProt P50281). Nature of the series: Inhibition of matrix metalloprotease 14.
Series [5] is described as follows: Half life in rat. Particulars: in vivo. Format: ADME, organism-based. In short, it runs like this: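 Rat PK after IV bolus of 5mg/kg in glycerol formal. Blood drawn from the jugular vein at 5, 15, 30 min and 1, 2, 4, 6, 8, 24 h. Plasma diluted with an equal volume of water, extracted with MTBE, drug measured by LC–MS/MS. Parameters from noncompartmental analysis.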

Series [6] is described as follows: Oral bioavailability in rat. Type of series: ADME, organism-based. The conditions noted are these: in vivo. In short, it runs like this:
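Oral dose given to rat as a suspension in 0.5% aqueous methylcellulose.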

A short description of series [7]: Inhibition of TNF alpha converting enzyme (TACE, ADAM17).

Matrix metalloproteinase-9, sequence (P14780 whole entry): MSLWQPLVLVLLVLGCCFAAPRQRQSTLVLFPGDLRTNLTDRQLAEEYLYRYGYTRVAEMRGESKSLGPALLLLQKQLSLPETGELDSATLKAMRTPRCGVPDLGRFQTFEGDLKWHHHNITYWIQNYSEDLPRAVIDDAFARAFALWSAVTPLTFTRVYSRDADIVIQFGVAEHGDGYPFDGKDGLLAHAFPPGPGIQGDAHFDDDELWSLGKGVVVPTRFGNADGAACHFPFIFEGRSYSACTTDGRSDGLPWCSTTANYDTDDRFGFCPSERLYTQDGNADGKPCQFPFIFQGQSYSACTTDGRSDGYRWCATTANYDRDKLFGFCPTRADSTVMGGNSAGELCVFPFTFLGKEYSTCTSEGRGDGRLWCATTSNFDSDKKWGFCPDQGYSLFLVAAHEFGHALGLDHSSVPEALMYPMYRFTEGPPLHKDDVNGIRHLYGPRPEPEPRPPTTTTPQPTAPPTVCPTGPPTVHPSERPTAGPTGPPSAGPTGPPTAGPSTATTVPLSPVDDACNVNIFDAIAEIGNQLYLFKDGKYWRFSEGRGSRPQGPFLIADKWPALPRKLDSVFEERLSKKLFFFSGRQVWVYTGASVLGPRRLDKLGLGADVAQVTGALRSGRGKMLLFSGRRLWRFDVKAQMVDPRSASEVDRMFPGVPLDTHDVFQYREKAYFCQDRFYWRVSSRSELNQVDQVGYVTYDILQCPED
Macrophage metalloelastase, sequence (P39900 whole entry): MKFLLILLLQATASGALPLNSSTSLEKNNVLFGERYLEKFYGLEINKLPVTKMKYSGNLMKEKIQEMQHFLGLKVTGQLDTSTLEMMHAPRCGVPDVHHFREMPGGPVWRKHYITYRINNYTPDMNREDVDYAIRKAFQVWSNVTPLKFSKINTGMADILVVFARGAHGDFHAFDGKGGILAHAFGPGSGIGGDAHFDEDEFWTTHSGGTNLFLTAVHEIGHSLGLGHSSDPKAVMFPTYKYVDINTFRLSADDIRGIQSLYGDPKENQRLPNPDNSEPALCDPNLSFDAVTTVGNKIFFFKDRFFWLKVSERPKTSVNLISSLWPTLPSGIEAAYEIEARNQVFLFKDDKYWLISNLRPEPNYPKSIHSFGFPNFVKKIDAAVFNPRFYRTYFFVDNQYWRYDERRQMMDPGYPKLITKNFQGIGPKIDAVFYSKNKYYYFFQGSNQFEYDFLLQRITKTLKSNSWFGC

For orientation: pIC50 means the IC50 on a negative log10 scale, so that one unit is a factor of ten. A low value points to a large IC50. `Cc1cccc(Oc2ccc(S(=O)(=O)[C@@H]3CCOC[C@]3(O)C(=O)NO)cc2)c1`: the negative-log IC50 (pIC50) in [1] is less than 6.00; against Interstitial collagenase, 6.57; on Collagenase 3, 8.96.

Regarding `Cc1ccc(-c2ccc(S(=O)(=O)[C@@H]3CCOC[C@]3(O)C(=O)NO)cc2)cc1`, the pIC50 in series [1] was less than 6.00; against Interstitial collagenase, more than 7.52; at Collagenase 3, 9.41.

For `Cc1cccc(C)c1COc1ccc(S(=O)(=O)[C@@H]2CCOC[C@]2(O)C(=O)NO)cc1`, the negative logarithm of the IC50 (pIC50) in [1] was less than 6.00; at Interstitial collagenase, less than 4.52; against Collagenase 3, less than 6.52.

Turning to `Cc1ccccc1Oc1ccc(S(=O)(=O)[C@@H]2CCOC[C@]2(O)C(=O)NO)cc1`, the pIC50 was less than 6.00 in series [1], 5.33 on Interstitial collagenase and 8.01 on Collagenase 3.

For `CO[C@]1(C(=O)NO)COCC[C@H]1S(=O)(=O)c1ccc(OCc2ccccc2Cl)cc1`, the figures for the pIC50 (in [1]; on Collagenase 3) were 7.00 and 7.42, respectively.

With `Cc1ccc(Oc2ccc(S(=O)(=O)[C@@H]3CCOC[C@]3(O)C(=O)NO)cc2)cc1`, the negative logarithm of the IC50 (pIC50) in series [1] is less than 6.00; on Interstitial collagenase, 6.92; against Collagenase 3 it was 9.00.

As to `O=C(NO)[C@@]1(O)COCC[C@H]1S(=O)(=O)c1ccc(OCc2cccc(Cl)c2Cl)cc1`, the pIC50 in series [1] is 6.85; on Interstitial collagenase, 4.89; against Collagenase 3 it was 7.82.

With `O=C(NO)[C@@]1(O)COCC[C@H]1S(=O)(=O)c1ccc(OCc2ccc(Cl)cc2)cc1`, the pIC50 is 6.48 in series [1], 5.85 against Interstitial collagenase and 9.06 at Collagenase 3.

Consider `CO[C@]1(C(=O)NO)COCC[C@H]1S(=O)(=O)c1ccc(OCc2ccc(Cl)cc2Cl)cc1`, for which the pIC50 was 7.00 in [1] and 7.34 on Collagenase 3.

Regarding `Cc1ccccc1-c1ccc(S(=O)(=O)[C@@H]2CCOC[C@]2(O)C(=O)NO)cc1`, the figures for the pIC50 (in series [1]; against Interstitial collagenase; on Collagenase 3) were less than 6.00, 5.00 and 6.85, respectively.

Turning to `O=C(NO)[C@@]1(O)COCC[C@H]1S(=O)(=O)c1ccc(OCc2ccccc2C(F)(F)F)cc1`, the negative-log IC50 (pIC50) in series [1] is 6.66; on Interstitial collagenase, less than 4.52; against Collagenase 3, 7.55.

Turning to `O=C(NO)[C@@]1(O)COCC[C@H]1S(=O)(=O)c1ccc(OCc2cccc(Cl)c2)cc1`, the negative-log IC50 (pIC50) in series [1] is less than 6.00; against Interstitial collagenase it was 5.10; against Collagenase 3 it was 8.62.

Take `Cc1ccc(COc2ccc(S(=O)(=O)[C@@H]3CCOC[C@]3(O)C(=O)NO)cc2)cc1`: the negative logarithm of the IC50 (pIC50) in series [1] was less than 6.00; at Interstitial collagenase, 5.27; at Collagenase 3, 8.89.

As a reminder, the half-life is how long it takes for the measured level to halve. One may read the bioavailability as dose-corrected exposure relative to a reference, in per cent. Regarding `O=C(NO)[C@@]1(O)COCC[C@H]1S(=O)(=O)c1ccc(OCc2ccc(Cl)cc2Cl)cc1`, the pIC50 in series [1] is 8.09; against Interstitial collagenase it was 6.04; against Stromelysin-1, 7.26; in series [2] it was 8.28; in series [3] it was 9.02; at Collagenase 3, 9.02. In [4], the pIC50 is 6.82. This compound also had a half-life in [5] of 5 h. Besides, in series [6], the bioavailability turned out to be 7%.

As for `O=C(NO)[C@@]1(O)COCC[C@H]1S(=O)(=O)c1ccc(OCc2ccccc2Cl)cc1`, the pIC50 in series [1] is 7.40; against Interstitial collagenase it was 5.55; at Collagenase 3 it was 8.57.

For the compound `O=C(NO)[C@H]1C[C@@H](O)CCN1S(=O)(=O)c1ccc(OCc2ccccc2Cl)cc1`, the values for the negative-log IC50 (pIC50) (against Collagenase 3; in [7]) were 7.92 and 7.44, respectively.

For `Cc1ccc(C)c(COc2ccc(S(=O)(=O)[C@@H]3CCOC[C@]3(O)C(=O)NO)cc2)c1`, the negative-log IC50 (pIC50) is 7.59 in series [1], less than 4.52 at Interstitial collagenase and 6.52 on Collagenase 3.

Take `Cc1ccc(COc2ccc(S(=O)(=O)[C@@H]3CCOC[C@]3(O)C(=O)NO)cc2)c(C)c1`: the pIC50 in series [1] is 6.43; against Interstitial collagenase, 4.72; at Collagenase 3, 7.77.

For `Cc1ccccc1COc1ccc(S(=O)(=O)[C@@H]2CCOC[C@]2(O)C(=O)NO)cc1`, the negative-log IC50 (pIC50) in series [1] is 7.26; on Interstitial collagenase, 4.92; on Collagenase 3, 7.68.

Consider `Cc1cccc(-c2ccc(S(=O)(=O)[C@@H]3CCOC[C@]3(O)C(=O)NO)cc2)c1`, for which the pIC50 in series [1] was less than 6.00; at Interstitial collagenase it was more than 7.52; at Collagenase 3 it was 9.37.

`O=C(NO)[C@@]1(O)COCC[C@H]1S(=O)(=O)c1ccc(OCc2cc(Cl)ccc2Cl)cc1`: the negative-log IC50 (pIC50) in series [1] was 7.06; on Interstitial collagenase it was 4.57; against Collagenase 3, 7.89.

As for `Cc1cccc(COc2ccc(S(=O)(=O)[C@@H]3CCOC[C@]3(O)C(=O)NO)cc2)c1`, the negative-log IC50 (pIC50) in [1] was less than 6.00; against Interstitial collagenase it was 4.66; against Collagenase 3, 8.30.

Regarding `O=C(NO)[C@@]1(O)COCC[C@H]1S(=O)(=O)c1ccc(OCc2c(Cl)cccc2Cl)cc1`, the negative logarithm of the IC50 (pIC50) was less than 6.00 in [1], less than 4.52 on Interstitial collagenase and less than 6.52 against Collagenase 3.
